An excerpt weighted towards active compounds, which were near 3% of everything screened.
esBAF inh = Bmi1 luciferase reporter increase in mESCs, primary screen, esBAF inhibitor project, mouse ES cells, Bmi1 luciferase knock-in, single point; 350,000 compounds, 2% hits; 24 h; 100% = twice the neutral-well signal; reporter increase, % at 12.5 µM; AID 602393, 2012; in the data active = activation above about 40%; inconclusive = no clear call, values can overlap the other calls;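 note: 0% = median of the plate's neutral control wells and 100% = double that signal; a rise in the Bmi1 reporter signal indicates esBAF inhibition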
MITF TRPM1 HTS = activators of MITF-driven TRPM1 promoter reporter, primary screen, cell-based, SK-MEL-5, luciferase, single point; SK-MEL-5 TRPM1-promoter luciferase, 24 h; % of positive control, neutral wells = 0; activation, % at 12.5 µM; 300,000 compounds, 0.75% hits; AID 588334, 2011;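 active = mean activation of at least 80% with every replicate also reaching 80%; inconclusive = mean reaches 80% but some replicate falls short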;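 note: 0% = neutral control wells and 100% = parthenolide positive control wells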
CASP6 VEID inh = human caspase-6 inhibitors, primary screen, biochemical, VEID-R110 fluorescence, single point, set 2; P55212; purified caspase-6, Z-VEID-R110 cleavage fluorescence; inhibition, % at 12.5 µM; 350,000 compounds, 0.53% hits; AID 686996, 2013;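 active = mean inhibition across replicates at least about 35%, with every replicate also reaching that limit, limit read from the data; inconclusive = only one of the two criteria met; inactive = neither criterion met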;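 note: 0% = median of neutral control wells and 100% = no fluorescence left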
Target sequence (P55212 24-179 limits assumed): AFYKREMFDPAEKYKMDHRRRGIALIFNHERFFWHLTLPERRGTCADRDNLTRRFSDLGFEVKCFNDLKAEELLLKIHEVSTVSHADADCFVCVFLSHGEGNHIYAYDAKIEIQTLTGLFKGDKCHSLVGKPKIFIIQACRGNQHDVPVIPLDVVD
Target sequence (P55212 194-293 limits assumed): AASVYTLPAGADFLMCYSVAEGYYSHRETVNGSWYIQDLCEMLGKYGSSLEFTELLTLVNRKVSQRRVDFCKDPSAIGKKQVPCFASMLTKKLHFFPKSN
NSD2 inh = NSD2 histone methyltransferase inhibitors, primary screen, biochemical, AlphaScreen, single concentration, set 2; 310,000 compounds, 0.54% hits; NSD2 peptide methylation, 120 min; inhibition, % at 12.5 µM; Histone-lysine N-methyltransferase NSD2 (Homo sapiens), O96028; in the data active = inhibition above about 50%
Wnt act = Wnt/beta-catenin pathway activators, primary screen, cell-based, plate reader, single point; Wnt/beta-catenin reporter cell assay, activator; activation, % at 9.35 µM; 300,000 compounds, 1.2% hits; AID 743398, 2014; in the data active = activation above about 30%, passing the limit was not always enough; inconclusive = no clear call, values can overlap the other calls;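 note: 0% = neutral control wells and 100% = positive control wells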
XiGFP reactiv = activators of inactive X chromosome reactivation, primary screen, imaging, XiGFP fibroblasts, GFP high-content imaging, set 2; XiGFP mouse fibroblasts, % GFP-positive cells imaging, 3 d; cells co-treated with 5-aza-dC sensitizer; scaled so ellipticine positive control = 100%; activation, % at 7.58 µM; 360,000 compounds, 0.055% hits; AID 743238, 2013;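 active = mean normalized replicate activation at least 10% and every replicate at or above 10%; inconclusive = only one of the two criteria met; inactive = mean below 10% and not all replicates reach 10%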;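 note: 0% = median of on-plate neutral control wells and 100% = ellipticine 6 µM median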
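Material: XiGFP fibroblasts, SV40-immortalized. Buffer or medium: DMEM plus 5-aza-dC sensitizer. Compound: single concentration per compound, delivered by pin transfer. Times: 3 days compound exposure. Controls: ellipticine 6 µM.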
* hit, by the source's call; ? = inconclusive; nt = no result given.

SMILES | esBAF inh | MITF TRPM1 HTS | CASP6 VEID inh | NSD2 inh | Wnt act | XiGFP reactiv
c1csc(-c2nnsc2-c2nc3ccccc3[nH]2)c1 | 40* | -4 | nt | nt | 23 | nt
CC1CCC(NC(=O)c2cccn2C)CC1 (centres undefined) | 8 | 77 | 5 | 1 | 42* | 0
Cc1ccc(OCc2nc(-c3ccccn3)no2)c(Br)c1 | -48 | 16 | nt | -6 | -2 | nt
C[C@@H]1CN([C@@H](C)CO)C(=O)c2cc(N(C)C)ccc2O[C@@H](C)CCCCO[C@H]1CN(C)Cc1ccc(C(F)(F)F)cc1 | -3 | nt | 9 | nt | nt | 0
CN(C)S(=O)(=O)c1ccc2c(c1)C(=NNC(N)=O)c1cc(S(=O)(=O)N(C)C)ccc1-2 | -4 | -8 | 0 | -4 | 0 | 0
COc1ccc2cc(N3CCCC3=O)ccc2c1 | 48* | 42 | 2 | -1 | 4 | 0
COc1cc(SC)ccc1C(=O)OC(C)C(=O)NC1CCCC1 (centres undefined) | nt | 6 | 38* | -1 | 17 | 0
O=C(/C=C/c1ccco1)NCc1ccc2c(c1)OCO2 | 1 | -11 | 4 | -3 | -2 | 0
c1ccc(C2=NN(c3ccccc3)CC2)cc1 | 46* | 88* | -2 | 6 | 50* | 0
Cc1ccc(OCC(=O)c2ccc3c(c2)CCCC3)cc1C | 18 | 97* | nt | -10 | 6 | nt
Nc1ccc(-n2nc3ccccc3n2)cc1 | nt | nt | -2 | -6 | -1 | 0
CCCC#Cc1ccc2c(c1)O[C@@H](CN(C)CC1CCOCC1)[C@H](C)CN([C@H](C)CO)S2(=O)=O | -7 | nt | 3 | nt | nt | 0
COc1ccc2c3c(n(C)c2c1)[C@H](CO)N(C(=O)c1cccc(F)c1)CC31CN(CC2CC2)C1 | nt | nt | -2 | nt | nt | 0
CCCCC(=O)Nc1ccc(C(=O)NNC(=O)c2ccc(C)c(Br)c2)cc1 | nt | -3 | nt | 1 | -8 | 0
Nc1cc2cccnc2cc1Cl | 2 | -8 | 62* | 36 | -5 | 0
COc1ccccc1CNC(=O)C[C@H]1C[C@@H]2c3cc(NS(=O)(=O)c4ccc(F)cc4)ccc3O[C@@H]2[C@H](CO)O1 | -2 | nt | 2 | nt | nt | 0
COc1ccc(C(=O)OCC(=O)Nc2sccc2C(N)=O)cc1OC | 17 | 15 | 1 | -1 | 9 | 0
O=C(Cc1cccc2ccccc12)Nc1ccccc1O | nt | nt | nt | -2 | nt | nt
Cc1ccccc1Nc1c(-c2ccc(N3CCOCC3)cc2)nc2ncccn12 | 53* | 8 | 1 | nt | 8 | 0
C(=Cc1c[nH]c2ccccc12)c1nccc2ccccc12 | -43 | 28 | 5 | -15 | 42* | 0
CC1CC(C)CN(C(=O)c2cc3cc(Br)cc(Br)c3o2)C1 (centres undefined) | nt | 83* | -1 | -1 | 1 | 0
CC(C)(C)C(=O)NC(=S)NCCc1ccccc1 | 43* | 61 | nt | 4 | 0 | nt
COc1ccc2nc(NC(=O)c3cccs3)sc2c1 | ? | nt | -12 | -4 | 48* | 0
Cc1ccc(NCCC(=O)c2cccs2)cc1 | 64* | 72 | 0 | 13 | 0 | 0
O=C(NCc1ccc(Cl)cc1Cl)c1ccc2nc[nH]c2c1 | nt | -7 | nt | -2 | 2 | 0
SMILES | esBAF inh | MITF TRPM1 HTS | CASP6 VEID inh | NSD2 inh | Wnt act | XiGFP reactiv
COc1ccc(/C=C2\SC(=S)N(CC(=O)OCC(=O)Nc3cc(Cl)cc(Cl)c3)C2=O)cc1 | nt | 5 | 2 | -2 | 38* | 0
CN1C(=O)c2cc(NC(=O)c3ccc(F)c(F)c3)ccc2OC[C@H]2O[C@@H](CC(=O)N[C@@H]3CCN(Cc4ccccc4)C3)CC[C@@H]21 | 0 | nt | -1 | nt | nt | 0
Clc1cccc(CNc2ccn3nc(-c4ccc(OCCN5CCOCC5)cc4)cc3n2)c1 | -3 | nt | 2 | 2 | -4 | 0
CC(/C=N/NC(=O)c1ccncc1)=C\c1ccccc1 | 13 | 22 | -1 | -3 | 6 | nt
COc1cc(-c2cc(=O)c3c(O)cc(O)cc3o2)ccc1O | 32 | nt | nt | nt | nt | nt
Cc1ccc(OCCn2cnc3ccccc3c2=O)c([N+](=O)[O-])c1 | 92* | 61 | 0 | 4 | 41* | 0
CC1CN(C(=O)CSc2cn(CC(=O)N3CCOCC3)c3ccccc23)CC(C)O1 (centres undefined) | 1 | -10 | 4 | -1 | -1 | 0
Cc1csc(=NC(=O)c2ccccc2)n1C | ? | nt | nt | nt | 34* | nt
N/C(Cc1ccc(Cl)cc1Cl)=N\OC(=O)c1ccccc1F | nt | 33 | 1 | -4 | ? | 0
OC[C@@H]1Nc2ccc(C#Cc3ccc(F)cc3)cc2[C@H]2[C@@H]1CCN2Cc1ccc2c(c1)OCO2 | -3 | nt | 0 | nt | nt | 0
COc1ccccc1OCC(=O)Nc1ccc2c(c1)OCCO2 | 45* | ? | -2 | 10 | 4 | 0
CCn1cnc2c(Nc3cc(F)cc(F)c3)nc(C#N)nc21 | 57* | 70 | 0 | nt | 26 | 0
Cc1ccccc1NC(=O)C(C)SCc1ccccc1 (centres undefined) | 8 | nt | -1 | -6 | 2 | 0
O=C(Cc1ccncc1)Nc1ccc2c(c1)[C@@H]1C[C@H](CC(=O)NC3CCCC3)O[C@H](CO)[C@@H]1O2 | 8 | nt | -1 | nt | nt | 0
O=C1NC[C@H](c2ccccc2)OC(=O)[C@@H](Cc2ccc(F)cc2)C/C=C\C[C@H]1CC(=O)N(CCO)Cc1ccccc1 | 45* | -20 | nt | nt | 6 | 0
O=C(C[C@@H]1CC[C@@H](NC(=O)c2ccccc2)[C@H](CO)O1)NCc1ccc(Oc2ccccc2)cc1 | 9 | nt | 1 | nt | nt | 2
C[C@@H]1CCCCO[C@@H](CN(C)S(=O)(=O)c2ccc(F)cc2)[C@@H](C)CN([C@H](C)CO)C(=O)c2cc(NC(=O)Nc3ccc(C(F)(F)F)cc3)ccc2O1 | -1 | nt | -4 | nt | nt | 0
C#CCSc1nnc(-c2ccc(C)cc2)o1 | ? | nt | nt | 34 | nt | nt
O=C(Nc1ccc([N+](=O)[O-])cn1)c1cccnc1 | -6 | nt | -2 | -1 | -3 | 0
CCCn1cccc(C(=O)Nc2ccc(OC)cc2)c1=O | 27 | 27 | 0 | -1 | 5 | 0
COc1ccccc1CNC(=O)C[C@@H]1CC[C@H]2[C@@H](COC[C@@H](O)CN2C(=O)Nc2ccccc2)O1 | 6 | nt | 1 | nt | nt | 0
C[C@@H]1CN([C@H](C)CO)C(=O)c2cc(NS(=O)(=O)c3ccc(F)cc3)ccc2O[C@@H](C)CCCCO[C@H]1CN(C)Cc1ccc(Cl)c(Cl)c1 | -21 | nt | 2 | nt | nt | 0
O=C(COC(=O)c1ccc([N+](=O)[O-])o1)NCCCc1ccccc1 | -2 | -17 | 49* | 0 | -1 | 0
O=S(=O)(NCc1cccnc1)c1ccc(Cl)cc1 | -4 | -9 | 47* | 1 | -1 | 0
Oc1ccccc1/C=N/NC(=S)NC1CC2CC1C1C=CCC21 (centres undefined) | 57* | 31 | 2 | 3 | 49* | 0
Cc1ccc(S(=O)(=O)Nc2ccc3c(c2)C(=O)N(C)[C@H]2CC[C@@H](CC(=O)O)O[C@@H]2CO3)cc1 | 1 | nt | 1 | nt | nt | 0
